From ChEMBL document CHEMBL1649190, “Identification and characterization of mefloquine efficacy against JC virus in vitro” (Antimicrob Agents Chemother, 2009)
Structures can show the parent of a compound that is named as a salt.

Assays:
in vitro [1] = details: human
JC polyomavirus [2] = test: microbe, parasite or virus in culture; assay type: functional, cell-based; details: M1/SVEdelta, SVG-A, 72 h
in vitro [3] = details: human; remark: listed apart in the source
Plasma = test: Drug concentration in human plasma; assay type: ADME, cell-free; details: read-out: Drug uptake
JC polyomavirus [4] = test: Antiviral activity against JC polyomavirus M1/SVEdelta infected in human SVG-A cells assessed as inhibition of viral replication after 3 days; details: 72 h
JC polyomavirus [5] = test: Antiviral activity against JC polyomavirus Mad1 infected in human PHFG cells assessed as inhibition of viral replication after 7 to 10 days
[6] = Lipophilicity, log P of the compound; assay type: physicochemical; details: octanol/water
JC polyomavirus [7] = test: Antiviral activity against JC polyomavirus Mad4 infected in human SVG-A cells assessed as inhibition of viral replication after 3 days; assay type: functional, cell-based; details: 72 h
Method in brief: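 SVG-A cells (2,000/well) in MEM with 2% heat-inactivated FBS and 4 mM L-glutamine were exposed to JCV(Mad4) plus compound over a concentration range for 60 min at 37°C. Drug-containing medium was then added. Cells were fixed, then stained for VP1 (PAb597) and DAPI and imaged. Infection rate was % VP1+/DAPI+ cells; inhibition was scaled to infected and uninfected controls. EC50 came from a sigmoid fit, n = 5.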

[8] = SVG-A cells infected with JC polyomavirus M1/SVEdelta

Compound	selectivity ratio (in vitro [1]; [8])	EC50 (JC polyomavirus [2])	CC50 (in vitro [3]; SVG-A cells)	concentration (Plasma)	also measured
CC(=O)O[C@H]1C[C@@]2(C)[C@@H](C[C@@H](O)[C@H]3[C@@]4(C)CC[C@@H](O)[C@@H](C)[C@@H]4CC[C@@]32C)/C1=C(\CCC=C(C)C)C(=O)O [FUSIDIC ACID]	> 2	8.6 µM	> 40 µM	19 µM	–
O=C(O)c1ccccc1Nc1cccc(C(F)(F)F)c1 [FLUFENAMIC ACID]	> 3	11 µM	–	–	–
O=C(O)Cc1ccccc1Nc1c(Cl)cccc1Cl [DICLOFENAC SODIUM]	> 2	8.3 µM	30.5 µM	8 µM	–
Cc1c(Cl)cccc1Nc1ccccc1C(=O)O [TOLFENAMIC ACID]	> 3	15 µM	–	–	–
CC1=C(/C=C/C(C)=C/C=C/C(C)=C\C(=O)O)C(C)(C)CCC1 [ISOTRETINOIN]	–	4.4 µM	> 40 µM	24 µM	selectivity ratio (in vitro [1]; svg-a): > 2
Cc1c(Nc2ncccc2C(=O)O)cccc1C(F)(F)F [FLUNIXIN MEGLUMINE]	> 2	14.5 µM	> 40 µM	–	–
O[C@@H](c1cc(C(F)(F)F)nc2c(C(F)(F)F)cccc12)[C@H]1CCCCN1 [(S,R)-MEFLOQUINE]	–	4.5 µM	–	–	–
OC(c1cc(C(F)(F)F)nc2c(C(F)(F)F)cccc12)C1CCCCN1 (configuration not stated) [MEFLOQUINE]	–	4 µM	–	6 µM	IC50 (JC polyomavirus [4]): 4 µM; selectivity ratio (in vitro [1]; svg-a): > 2; IC50 (JC polyomavirus [5]): 5 µM; IC50 (JC polyomavirus [2]): 3.9 µM; logP [6]: 2.47; CC50 (in vitro [3]; svg-a): 16.1 µM; IC50 (JC polyomavirus [7]): 4 µM
O[C@H](c1cc(C(F)(F)F)nc2c(C(F)(F)F)cccc12)[C@@H]1CCCCN1 (racemic) [(R,S)-MEFLOQUINE]	–	2.7 µM	–	–	–
Cc1nccc2c1[nH]c1ccccc12 [HARMAN]	> 2	14.4 µM	> 40 µM	–	–
Clc1ccc(COC(Cn2ccnc2)c2ccc(Cl)cc2Cl)c(Cl)c1 (configuration not stated) [MICONAZOLE NITRATE]	–	–	–	–	CC50 (in vitro [3]; svg-a): 22.9 µM
CCC(=O)Nc1ccc(Cl)c(Cl)c1 [PROPANIL]	> 2	7.8 µM	> 40 µM	–	–
Cc1cccc(Nc2ccccc2C(=O)O)c1C [MEFENAMIC ACID]	> 2	10.9 µM	> 40 µM	40 µM	–
COc1cc(C)c(C(=O)Oc2cc(C)c(C(=O)O)c(O)c2C)c(OC)c1C [DIFFRACTAIC ACID]	> 2	14.4 µM	> 40 µM	–	–
CC(C)c1ccc2c(c1)CC[C@H]1[C@](C)(C(N)=O)CCC[C@]21C [DEHYDROABIETAMIDE]	> 2	–	> 40 µM	–	–
COc1ccc([C@@H]2Sc3ccccc3N(CCN(C)C)C(=O)[C@@H]2OC(C)=O)cc1 [DILTIAZEM HYDROCHLORIDE]	–	8.5 µM	> 40 µM	0.5 µM	–
O=c1c2ccccc2oc2ccccc12 [XANTHONE]	> 2	16.8 µM	> 40 µM	–	–
